E-selectin induc – induces E-selectin expression in human endothelial cells; P16581; activation, % at 7.58 µM; HUVEC E-selectin immunofluorescence imaging; normalized: neutral wells 0, TNF-alpha wells 100; AID 686992; actives 0.37% (n = 260,000);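 active = mean E-selectin-positive cell signal at least 10% of the positive control, reached in at least 60% of replicates, without over 20% cell loss; inconclusive = no rule given, readout overlaps actives, possibly toxicity-flagged; inactive = the rest, including those meeting only one limit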
Target sequence (P16581 whole entry, looked up): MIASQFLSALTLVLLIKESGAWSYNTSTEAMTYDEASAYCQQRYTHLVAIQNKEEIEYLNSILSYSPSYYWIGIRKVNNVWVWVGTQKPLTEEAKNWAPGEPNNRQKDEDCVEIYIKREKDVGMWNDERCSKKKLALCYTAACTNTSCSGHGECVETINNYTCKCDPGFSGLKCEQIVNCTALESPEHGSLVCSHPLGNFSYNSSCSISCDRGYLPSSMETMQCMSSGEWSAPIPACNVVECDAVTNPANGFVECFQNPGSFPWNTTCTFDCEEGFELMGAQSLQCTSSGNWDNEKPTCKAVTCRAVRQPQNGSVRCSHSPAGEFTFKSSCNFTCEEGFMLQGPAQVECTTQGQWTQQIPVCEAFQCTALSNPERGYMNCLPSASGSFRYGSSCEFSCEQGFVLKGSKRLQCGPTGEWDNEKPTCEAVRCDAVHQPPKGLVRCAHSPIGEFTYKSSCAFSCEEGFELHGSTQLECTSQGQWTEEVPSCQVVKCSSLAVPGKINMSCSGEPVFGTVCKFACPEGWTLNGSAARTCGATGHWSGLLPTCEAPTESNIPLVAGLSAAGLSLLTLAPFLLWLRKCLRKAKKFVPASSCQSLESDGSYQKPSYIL
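Test system – human umbilical vein endothelial cells (HUVEC), E-selectin induction · Input – 3,000 HUVEC seeded per well · Buffer or medium – EGM-2, gelatin · Compound dosing – single-point compound dose · Detection – immunofluorescence imaging · Measure – percent E-selectin-positive cells · Controls – TNF-alpha high, DMSO low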
SIRT5 inh – inhibitors of human sirtuin-5 desuccinylase; Q9NXA8; Purified SirT5, succinyl-peptide AMC, trypsin-coupled fluorescence; inhibition, % at 15 µM; actives 1.1% (n = 330,000); AID 652115; in the data active = inhibition above about 15%; inconclusive = no clear call, values can overlap the other calls
DENV2 CPE rescue – inhibitors of DENV2 cytopathic effect. CPE inhibition, % at 9.99 µM. actives 1.7% (n = 350,000). AID 651640. DENV2-infected cells, cytopathic effect rescue, plate reader; in the data active = CPE inhibition above about 20%, passing the limit was not always enough; inconclusive = no clear call, values can overlap the other calls; tested in BHK-21 cells;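 note: 0% = median of neutral control wells and 100% = median of positive control wells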
An asterisk follows results filed as active; ? = inconclusive; . = no result shown. Hits are enriched below; roughly 2.9% of the tested compounds scored in any of these assays.

SMILES | E-selectin induc | SIRT5 inh | DENV2 CPE rescue
O=C1NC(=O)C2(COC(c3cccc([N+](=O)[O-])c3)OC2)S1 (stereo not drawn) | 533.4* | -1.6 | -0.3
C[C@@H]1CCCCO[C@H](CN(C)C(=O)C2CCCCC2)[C@H](C)CN([C@@H](C)CO)C(=O)c2cc(NC(=O)Nc3ccc(F)cc3)ccc2O1 | 0.1 | 15.6* | 5.3
O=C(Cc1cccc(NC(=O)C2CCCN(C(=O)C3CCC3)C2)c1)Nc1ccc(C(=O)N2CCOCC2)cc1 (stereo not drawn) | -0.1 | 0.7 | 31.6*
Cc1cc(C)cc(NC(=O)Cc2ccc(NC3=NC4CS(=O)(=O)CC4S3)cc2)c1 (stereo not drawn) | 51.0* | -4.5 | -1.3
Cc1cc(C)n(CC(O)COc2ccc(Cl)cc2Cl)n1 (stereo not drawn) | . | -0.9 | -3.5
C[C@H](O)C#Cc1cnc2c(c1)C(=O)N([C@@H](C)CO)C[C@@H](C)[C@@H](CN(C)C(=O)CC1CC1)O2 | 11.4 | 0.1 | 2.4
CC(C)NC(=O)N(C)C[C@@H]1Oc2ccc(NC(=O)Cc3cn(C)c4ccccc34)cc2C(=O)N([C@H](C)CO)C[C@H]1C | 48.6* | 1.9 | 51.8*
CC(C)NC(=O)Nc1ccc2c(c1)C(=O)N(C)[C@H]1CC[C@H](CC(=O)NCC(F)(F)F)O[C@@H]1CO2 | 0.0 | . | 7.0
CCC(Oc1ccc(C)cc1)C(=O)Nc1ccc2c(c1)n(C)c(=O)n2C (stereo not drawn) | 0.2 | -0.6 | 0.5
CCC(=O)N1CCCCN2[C@H](CO)[C@@H](c3ccc(-c4ccc(F)cc4)cc3)[C@@H]2C1 | 0.0 | 5.7 | -11.8
CNC(=O)C[C@H]1CC[C@@H]2[C@@H](COc3ccc(NC(=O)Nc4cc(C)cc(C)c4)cc3C(=O)N2C)O1 | 0.2 | 0.6 | -4.4
C[C@H]1CCCCO[C@@H](CN(C)C(=O)Nc2ccc(C(F)(F)F)cc2)[C@@H](C)CN([C@@H](C)CO)C(=O)c2cc(NS(=O)(=O)c3ccc(Cl)cc3)ccc2O1 | 1.3 | 10.3 | -7.5
O=C1[C@H]2[C@@H](/C=C/c3ccccc3)N3C(=O)CN(CCO)C(=O)[C@@]3(Cc3ccccc3)[C@H]2C(=O)N1c1ccccc1 | -0.1 | . | 56.5*
Cc1ccc(S(=O)(=O)N(C)C[C@H]2OCCCC[C@@H](C)Oc3ccc(NS(=O)(=O)c4ccc(Cl)cc4)cc3C(=O)N([C@@H](C)CO)C[C@@H]2C)cc1 | 0.3 | 21.3* | 2.5
CC(C)NC(=O)N1CC[C@H]2[C@@H]1c1cc(C#Cc3cccnc3)ccc1N(C)[C@H]2CO | 0.8 | . | 3.8
O=C(COc1ccccc1Cl)NCCNC(=O)c1ccco1 | -0.1 | -2.1 | 5.7
Nc1nnc(CC(=O)N/N=C/c2cc([N+](=O)[O-])cc(Br)c2O)s1 | . | 47.0* | -2.8
COc1ccc2c3c([nH]c2c1)[C@H](CO)NCC31CCN(S(=O)(=O)c2cccs2)CC1 | -0.5 | . | 1.0
C[C@@H]1CN([C@@H](C)CO)C(=O)c2cc(NC(=O)Nc3ccc(C(F)(F)F)cc3)ccc2O[C@H]1CN(C)S(=O)(=O)c1ccccc1 | 78.5* | 1.8 | 2.7
C[C@@H]1CN([C@H](C)CO)C(=O)Cc2cc(NC(=O)NC3CCCCC3)ccc2O[C@@H]1CN(C)Cc1ccc(C(=O)Nc2ccccc2N)cc1 | . | 7.9 | 28.3*
Cc1cccc(NC(=O)Cc2ccc(NC3=NC4CS(=O)(=O)CC4S3)cc2)c1 (stereo not drawn) | 5.2 | 0.9 | -1.9
CC[N+](CC)(CC(=O)Nc1c(C)cccc1C)Cc1ccccc1 | -1.8 | 9.9 | 6.1
CCCCN(C)CCCN1C(=O)C2C(C(=O)Nc3cccc(OC)c3)C3C=CC2(O3)C1C(=O)NC1CCCCC1C (stereo not drawn) | . | -1.2 | -0.4
COc1ccccc1C(=O)O/N=C(\c1ccccc1)c1ccncc1 | 0.6 | -0.6 | -6.9
O=C(Nc1ccccc1N1CCCCC1)C1=COCCO1 | 34.5* | 3.5 | ?
Cc1ccc(NC(=O)C2CCN(S(=O)(=O)c3c(C)n[nH]c3C)CC2)c(C)c1 | . | -2.7 | -0.5
OC(c1ccc(Cl)c(F)c1)c1ncc(-c2ccc(Oc3ccccc3)cc2)[nH]1 (stereo not drawn) | -0.5 | . | .
Cc1ccc(-c2nc(-c3ccncc3)no2)cc1C | . | 5.6 | 1.5
COc1cc(C2NC(=S)NC3=C2CCc2ccccc23)cc(OC)c1OC (stereo not drawn) | . | -1.2 | -3.8
O=C(c1ccccc1)N1C[C@H]2[C@@H](c3ccccc31)[C@H](CO)N2C(=O)c1cccc(F)c1 | -0.1 | 0.5 | -3.3

Screens from PubChem.
